Data from paper PMC10441371 (bioRxiv, 2023).
“Also recorded” adds a separate entry of the source. Counter-ions that a name gives are not always drawn. Like-named read-outs stand apart in the source and are kept apart here.

Experiments:
SH-SY5Y cell line = settings: ref Rodriguez et al., 2018; cited from earlier work
N27 cell line = settings: ref Rodriguez et al., 2018; cited from earlier work
SULT2A1 = settings: ref Parker et al., 2018; cited from earlier work
SULT1E1 = settings: ref Parker et al., 2018; cited from earlier work
[1] = male rats, single IP dose 150 mg/kg BW; ref Parkinson et al., 1983; cited from earlier work
CYP2B = settings: PCB 52 exposure; ref Parkinson et al., 1983; cited from earlier work
[2] = type: in vivo, Sprague Dawley rats; settings: for Levels in liver, mean (SD): wet weight; for Detection in the brain: PCB 52 exposed rats
[3] = test system: endogenous serum metabolites; experiment: Targeted metabolomics of serum samples; type: in vivo, Sprague Dawley rats; settings: 0 to 100 mg/kg BW IP, 3 weeks
Summary of the method: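 In female Sprague Dawley rats, serum was taken 3 weeks after a single IP dose of vehicle or 1–100 mg/kg test compound. Heart blood clotted ≥30 min at room temperature and was spun at 2,500 g (10 min, 4°C). Extracts (solvent:sample 18:1, −20°C 1 h) were methoximated (60°C 1 h), then TMS-derivatized (60°C 30 min). GC-Orbitrap analysis used EI full scan m/z 56.7–850 against a 94-metabolite list. Intensities were total-normalized; data were analyzed by PLS-DA and dose linear regression with Benjamini-Hochberg FDR.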

[4] = test system: dopamine and its metabolites, DOPAL and DOPAC; experiment: Dopamine and metabolites analysis in striatum; type: in vivo, Sprague Dawley rats; settings: different doses of PCB 52 IP, 3 weeks post injection, vs vehicle
Summary of the method: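 Female Sprague Dawley rats (4–5 weeks, 75–100 g, acclimated 1 week) got a single IP injection of corn oil or test compound in corn oil at 1, 10 or 100 mg/kg BW. They were euthanized after 3 weeks by CO2 and thoracotomy. Nigrostriatal tissue was homogenized in ice-cold 0.3 M perchloric acid and spun at 10,000 g for 10 min. Supernatant went to capillary HPLC with coulometric detection (guard +350, E1 −150, E2 +200 mV). Values are pmol/mg tissue; ANOVA with Tukey.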

[5] = General toxicity: body and organ weights after IP exposure; type: in vivo, Sprague Dawley rats
Summary of the method: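 Rats were female Sprague Dawley, 4–5 weeks old and 75–100 g, acclimated 1 week. Each received a single IP dose of corn oil vehicle or test compound at 1, 10 or 100 mg/kg BW. Body weight was recorded at 5 time points over 3 weeks. After CO2 euthanasia, liver, spleen and thymus were excised; liver weight was adjusted for body weight. Groups were compared by one-way ANOVA with Tukey, p<0.05.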

thyroid hormone receptor = settings: ref Kitamura et al., 2005; cited from earlier work
estrogenic activity = settings: ref Kitamura et al., 2005; cited from earlier work
[6] = no dose-response relationship observed
[7] = 1, 10 or 100 mg/kg BW IP, 3 weeks, body weight-adjusted, vs vehicle
[8] = 10 mg/kg BW PCB 52 IP, 3 weeks after dosing, N = 3
[9] = 100 mg/kg BW PCB 52 IP, 3 weeks after dosing, N = 5

O=S(=O)(O)Oc1cc(Cl)c(-c2cc(Cl)ccc2Cl)cc1Cl [PCB 52 sulfate]
Toxicity (SH-SY5Y cell line): low micromolar range
Toxicity (N27 cell line): low micromolar range
Inhibition of SULT2A1 (SULT2A1): inhibitors
Inhibition of SULT1E1 (SULT1E1): inhibitor

Clc1ccc(Cl)c(-c2cc(Cl)ccc2Cl)c1 [PCB 52, 2,2',5,5'-Tetrachlorobiphenyl]
Bodyweight-adjusted liver weights vs control [1]: not significantly different
CYP2B enzyme activity in the rat liver (CYP2B): induced
Ratio of mean PCB 52 tissue levels, 100 mg/kg BW vs 10 mg/kg BW dose group ([2]; brain (lowest ratio)): 2.9
Ratio of mean PCB 52 tissue levels, 100 mg/kg BW vs 10 mg/kg BW dose group ([2]; highest ratio among tissues, tissue not given): 5.6
Ratio of mean PCB 52 levels, 10 mg/kg BW vs 1 mg/kg BW dose group ([2]; liver): ~7.0 times
Ratio of mean PCB 52 levels, 10 mg/kg BW vs 1 mg/kg BW dose group ([2]; serum): approximately 4.0 times
Presence in tissues investigated (adipose, brain, liver, serum) ([2]; three weeks following the IP injection): present in all tissues investigated
Serum L-cysteine levels [3]: decreased dose-dependent
Serum L-histidine levels [3]: dose-dependent increase
Serum cytosine levels [3]: decreased dose-dependent
Serum erythrose levels [3]: decreased dose-dependent
Serum glycine levels [3]: dose-dependent increase
Serum orotic acid levels [3]: decreased dose-dependent
Serum sphingosine levels [3]: decreased dose-dependent
Serum linoleic acid levels [3, 6]: significantly affected
Serum thymine levels [3, 6]: significantly affected
Number of significantly altered serum metabolites ([3]; out of the 81 metabolites included, raw p-values < 0.05): 9
DOPAC levels in the striatum [4]: no significant differences; also recorded: not significantly different
DOPAL levels in the striatum [4]: no significant differences; also recorded: not significantly different
Dopamine levels in the striatum [4]: no significant differences; also recorded: not significantly different
Effect on bodyweight-adjusted liver weights ([5]; 10 mg/kg BW IP, 3 weeks, vs vehicle group, p < 0.05): significantly smaller; also recorded: significant decrease
Effect on overall body weight ([5]; 1, 10 or 100 mg/kg BW IP, 3-week study, vs vehicle): did not affect; also recorded: no significant impact
Effect on spleen weights [5, 7]: did not affect
Effect on thymus weights [5, 7]: did not affect

Oc1cc(Cl)c(-c2cc(Cl)ccc2Cl)cc1Cl [4-OH-PCB 52, 2,5-dichloro-4-(2,5-dichlorophenyl)phenol]
Affinity for the thyroid hormone receptor (thyroid hormone receptor): low affinity
Levels in liver, mean (SD) [2, 8]: 0.15 ng/g
Levels in liver, mean (SD) [2, 9]: 0.57 ng/g
Detection in the brain [2]: observed in the brain of one animal
Detection in adipose tissue ([2]; high-dose group (100 mg/kg BW)): detected only in adipose tissue from one animal
Inhibition of SULT2A1 (SULT2A1): inhibitors
Estrogenic activity in vitro (estrogenic activity): low estrogenic activity

Oc1cc(Cl)cc(-c2cc(Cl)ccc2Cl)c1Cl [X1-PCB 52, 2,2’,5,5’-tetrachlorobiphenyl-3-ol]
Estimated mean level in the serum ([2]; 10 mg/kg BW PCB 52 IP, 3 weeks after dosing): 0.07 ng/kg BW
Levels in liver, mean (SD) [2, 8]: 0.28 ng/g
Levels in serum, mean (SD) [2, 9]: 0.69 ng/g
Levels in liver, mean (SD) [2, 9]: 0.85 ng/g
Detection in the brain [2]: observed in the brain of one animal
Detection in adipose tissue ([2]; all other exposure groups (below high dose)): below the LOD
Detection in adipose tissue ([2]; high-dose group (100 mg/kg BW)): present
